Results on nine compounds are retold here after ChEMBL document CHEMBL2203099, “Identification of a crucial amino acid in the helix position 6.51 of human tachykinin neurokinin 1 and 3 receptors contributing to the insurmountable mode of antagonism by dual NK₁/NK₃ antagonists” (J Med Chem, 2012).

Test [1] has as its target T1, Substance-P receptor (Homo sapiens, UniProt P25103). Nature of the test: Displacement of radioligand [3H]SP from wild type human NK1 receptor expressed in HEK293 cells. Format: cell-based. The essentials: (§1)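 Membranes from transiently transfected HEK293 cells, 2.5 μg protein/well, in 50 mM HEPES pH 7.4 with 3 mM MnCl2, phosphoramidon, leupeptin and 0.04% BSA. 10 competitor concentrations (0.0003–10 μM), 90 min at rt. Nonspecific binding with 10 μM NK1 antagonist. Filtration, then scintillation counting. Ki by Cheng–Prusoff. Three experiments, each in duplicate.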

The target of test [2] is T2, Neuromedin-K receptor (Homo sapiens, UniProt P29371).
T2 sequence (P29371 whole entry): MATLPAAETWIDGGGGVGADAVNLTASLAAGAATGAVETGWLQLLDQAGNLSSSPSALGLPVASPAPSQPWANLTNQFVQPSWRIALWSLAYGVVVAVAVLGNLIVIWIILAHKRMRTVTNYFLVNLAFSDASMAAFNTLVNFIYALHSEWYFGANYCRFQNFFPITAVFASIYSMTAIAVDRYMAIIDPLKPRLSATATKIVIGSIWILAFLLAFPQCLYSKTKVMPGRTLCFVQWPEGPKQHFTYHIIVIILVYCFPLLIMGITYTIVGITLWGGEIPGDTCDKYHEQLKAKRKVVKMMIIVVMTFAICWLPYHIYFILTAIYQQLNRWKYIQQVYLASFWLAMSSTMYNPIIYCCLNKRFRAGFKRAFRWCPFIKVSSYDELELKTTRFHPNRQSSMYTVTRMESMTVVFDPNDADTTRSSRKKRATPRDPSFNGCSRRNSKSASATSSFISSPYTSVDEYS
Description: Competitive inhibition at wild type human NK3 expressed in HEK293 cells assessed as decrease in [MePhe7]NKB-induced [3H]IP accumulation after 20 mins. As to conditions: read-out: pA2 (converted). It is filed as cell-based. The essentials: (§2)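 HEK293 cells transiently expressing human NK3 WT or mutant, labeled with myo-[³H]inositol in LiCl buffer. Antagonist preincubated 20 min at 37 °C, then [MePhe⁷]NKB (0.01 nM–1 μM) added for 45 min at 37 °C. [³H]IP read by SPA beads. Schild analysis of EC50 shift and Emax depression across increasing antagonist concentrations gives pA2, slope and mode of antagonism.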

Test [3] concerns T3, Neuromedin-K receptor (Homo sapiens), P29371 [H316W].
T3 sequence (whole entry): T2 sequence (P29371 whole entry) with H316W
Description: Antagonist activity at human NK3 H316W6.52 mutant expressed in HEK293 cells assessed as decrease in [MePhe7]NKB-induced [3H]IP accumulation after 20 mins. It is filed as functional, cell-based. The essentials:
as §2

In test [4] the test system is Substance-P receptor (Homo sapiens), P25103 [F264Y]. Description: Noncompetitive inhibition of human NK1 F264Y6.51 mutant receptor expressed in HEK293 cells assessed as decrease in SP1-induced [3H]IP accumulation after 20 mins. Format: cell-based.
Test [5] addresses Neuromedin-K receptor (Homo sapiens, UniProt P29371, Y247W). Nature of the test: Displacement of radioligand [3H]osanetant at human NK3 Y247W mutant expressed in HEK293 cells. It is filed as cell-based.
The target in test [6] is T4, Substance-P receptor (Homo sapiens, UniProt P25103, F264Y). Nature of the test: Displacement of radioligand [3H]SP from human NK1 F264Y6.51 mutant expressed in HEK293 cells. Format: cell-based. The essentials:
as §1

The target of test [7] is Neuromedin-K receptor (Homo sapiens, UniProt P29371, H316W). Description: Displacement of radioligand [3H]osanetant at human NK3 H316W mutant expressed in HEK293 cells. Format: cell-based.
The test system of test [8] is HEK293. Nature of the test: Selectivity ratio of Ki for human NK3 Y247W mutant expressed in HEK293 cells to Ki for wild type human NK3 receptor expressed in HEK293 cells. Format: cell-based.
Test [9] addresses T5, Neuromedin-K receptor (Homo sapiens, UniProt P29371, Y247F). Description: Displacement of radioligand [3H]osanetant at human NK3 Y247F mutant expressed in HEK293 cells. It is filed as cell-based.
In test [10] the target is T5, Neuromedin-K receptor. Nature of the test: Competitive inhibition at human NK3 Y247F5.38 mutant expressed in HEK293 cells assessed as decrease in [MePhe7]NKB-induced [3H]IP accumulation after 20 mins. It is filed as cell-based. As to conditions: read-out: pA2 (converted).
The target of test [11] is T2, Neuromedin-K receptor. Nature of the test: Displacement of [3H]osanetant from wild type human NK3 receptor expressed in HEK293 cells. Format: cell-based. Background: In a radioligand displacement assay an active substance lowers the binding of a labelled ligand.
The target of test [12] is T1, Substance-P receptor. Nature of the test: Noncompetitive inhibition of wild type human NK1 receptor expressed in HEK293 cells assessed as decrease in SP1-induced [3H]IP accumulation after 20 mins. It is filed as cell-based.
Test [13] has as its target Neuromedin-K receptor (Homo sapiens, UniProt P29371, H316F). Nature of the test: Displacement of radioligand [3H]osanetant at human NK3 H316F mutant expressed in HEK293 cells. Format: cell-based.
Test [14] concerns T6, Neuromedin-K receptor (Homo sapiens), P29371 [Y315F].
T6 sequence (whole entry): T2 sequence (P29371 whole entry) with Y315F
Nature of the test: Noncompetitive inhibition at human NK3 Y315F6.51 mutant expressed in HEK293 cells assessed as decrease in [MePhe7]NKB-induced [3H]IP accumulation after 20 mins. It is filed as cell-based. The essentials:
as §2

For test [15], the system named is HEK293. Nature of the test: Selectivity ratio of Ki for human NK3 H316F mutant expressed in HEK293 cells to Ki for wild type human NK3 receptor expressed in HEK293 cells. It is filed as cell-based.
Test [16] deals with HEK293. Description: Selectivity ratio of Ki for wild type human NK3 receptor expressed in HEK293 cells to Ki for human NK3 Y315F6.51 mutant expressed in HEK293 cells. It is filed as cell-based.
The target in test [17] is T7, Neuromedin-K receptor (Homo sapiens, UniProt P29371, Y315F). Description: Displacement of radioligand [3H]osanetant at human NK3 Y315F6.51 mutant expressed in HEK293 cells. It is filed as cell-based.
The test system of test [18] is HEK293. Description: Selectivity ratio of Ki for human NK3 Y247F mutant expressed in HEK293 cells to Ki for wild type human NK3 receptor expressed in HEK293 cells. Format: cell-based.
In test [19] the target is T7, Neuromedin-K receptor. Description: Competitive inhibition at human NK3 Y315F6.51 mutant expressed in HEK293 cells assessed as decrease in [MePhe7]NKB-induced [3H]IP accumulation after 20 mins. Format: cell-based. As to conditions: read-out: pA2 (converted). The essentials:
as §2

For test [20], the target named is T1, Substance-P receptor.
Test [21] concerns the target Neuromedin-K receptor (Homo sapiens, UniProt P29371, Y247A). Description: Binding affinity to human NK3 Y247A mutant expressed in HEK293 cells.
For test [22], the target named is T8, Neuromedin-K receptor (Homo sapiens) (UniProt P29371).
T8 sequence (whole entry): T2 sequence (P29371 whole entry)
Nature of the test: Noncompetitive inhibition at wild type human NK3 expressed in HEK293 cells assessed as decrease in [MePhe7]NKB-induced [3H]IP accumulation after 20 mins. Format: cell-based. In outline:
as §2

The test system of test [23] is T6, Neuromedin-K receptor (Homo sapiens), P29371 [Y315F]. Nature of the test: Antagonist activity at human NK3 Y315F6.51 mutant expressed in HEK293 cells assessed as decrease in [MePhe7]NKB-induced [3H]IP accumulation at 10 nM after 20 mins. Format: functional, cell-based.
Test [24] has as its target T4, Substance-P receptor. Nature of the test: Partial noncompetitive inhibition of human F264Y6.51 mutant expressed in HEK293 cells assessed as decrease in SP1-induced [3H]IP accumulation after 20 mins. Format: cell-based. The conditions noted are these: read-out: pA2 (converted).

Residue numbers refer to the chain shown, from its start. The source made the active and inactive calls. No cut-off for these calls is given here. Where only a bound is given, the exact number is not on record here.

T4 sequence (P25103 whole entry F264Y): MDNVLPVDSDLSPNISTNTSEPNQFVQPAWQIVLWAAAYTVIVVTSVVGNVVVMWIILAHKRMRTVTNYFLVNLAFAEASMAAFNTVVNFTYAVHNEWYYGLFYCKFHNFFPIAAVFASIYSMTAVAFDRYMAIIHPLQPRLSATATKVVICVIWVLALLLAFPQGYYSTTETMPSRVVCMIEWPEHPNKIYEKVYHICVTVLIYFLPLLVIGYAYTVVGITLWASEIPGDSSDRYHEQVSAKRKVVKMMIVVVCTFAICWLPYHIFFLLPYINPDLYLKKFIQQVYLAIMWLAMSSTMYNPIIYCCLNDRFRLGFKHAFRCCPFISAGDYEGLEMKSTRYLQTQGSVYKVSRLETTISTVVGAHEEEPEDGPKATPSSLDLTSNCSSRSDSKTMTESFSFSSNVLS
Sequence of Substance-P receptor (Homo sapiens), P25103 [F264Y] (P25103 whole entry F264Y): as above
T1 sequence (P25103 whole entry): as the sequence (P25103 whole entry F264Y) above, with Y264F counted along it
T7 sequence (P29371 whole entry Y315F): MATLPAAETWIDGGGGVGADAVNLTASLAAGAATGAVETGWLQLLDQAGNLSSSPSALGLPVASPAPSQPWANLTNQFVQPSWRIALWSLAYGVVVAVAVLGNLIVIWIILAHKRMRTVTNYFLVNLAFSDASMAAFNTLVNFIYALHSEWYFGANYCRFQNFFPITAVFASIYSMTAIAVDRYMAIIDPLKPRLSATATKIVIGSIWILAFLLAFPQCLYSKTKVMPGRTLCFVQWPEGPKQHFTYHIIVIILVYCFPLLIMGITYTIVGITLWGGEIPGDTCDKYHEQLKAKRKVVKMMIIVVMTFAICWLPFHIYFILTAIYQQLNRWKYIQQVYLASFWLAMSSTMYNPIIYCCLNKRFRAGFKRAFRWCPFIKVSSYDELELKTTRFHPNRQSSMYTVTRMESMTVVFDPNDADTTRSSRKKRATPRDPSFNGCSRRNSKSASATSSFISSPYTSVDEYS
T5 sequence (P29371 whole entry Y247F): as the sequence (P29371 whole entry Y315F) above, with Y247F, F315Y counted along it
Sequence of Neuromedin-K receptor (Homo sapiens, UniProt P29371, H316F) (P29371 whole entry H316F): as the sequence (P29371 whole entry Y315F) above, with F315Y, H316F counted along it
Sequence of Neuromedin-K receptor (Homo sapiens, UniProt P29371, Y247W) (P29371 whole entry Y247W): as the sequence (P29371 whole entry Y315F) above, with Y247W, F315Y counted along it
Sequence of Neuromedin-K receptor (Homo sapiens, UniProt P29371, H316W) (P29371 whole entry H316W): as the sequence (P29371 whole entry Y315F) above, with F315Y, H316W counted along it
Sequence of Neuromedin-K receptor (Homo sapiens, UniProt P29371, Y247A) (P29371 whole entry Y247A): as the sequence (P29371 whole entry Y315F) above, with Y247A, F315Y counted along it

Take `Cc1cc(F)ccc1-c1cc(N2CCN(S(C)(=O)=O)[C@@H](C)C2)ncc1N(C)C(=O)C(C)(C)c1cc(C(F)(F)F)cc(C(F)(F)F)c1`: the Ki is 0.3 nM at Substance-P receptor [1]; 5.1 nM at Neuromedin-K receptor [5]; 0.5 nM on Substance-P receptor [6]; > 10000 nM at Neuromedin-K receptor [7]; 1.8 nM on Neuromedin-K receptor [9]; 1.7 nM at Neuromedin-K receptor [11]. In addition, the Ki at Neuromedin-K receptor [13] came out at 19.7 nM; on Neuromedin-K receptor [17], 0.2 nM. Further, the Kb was 16.2 nM at Neuromedin-K receptor [2] and 47.9 nM on Neuromedin-K receptor [10]. Moreover, in test [3], the outcome was inactive. Further, the inhibition result (in test [4]; at Substance-P receptor [12]; in [14]) was “Active” in each case. Also, the Ratio Ki was 3 with HEK293 [8], 11.6 in the test on HEK293 [15], 8.5 in the test with HEK293 [16] and 1.1 with HEK293 [18].
Regarding `Cc1cc(F)ccc1-c1cc(N2CCN(S(C)(=O)=O)CC2)ncc1N(C)C(=O)C(C)(C)c1cc(C(F)(F)F)cc(C(F)(F)F)c1`, the Ki on Substance-P receptor [1] amounted to 0.4 nM; on Substance-P receptor [6], 1.4 nM; on Neuromedin-K receptor [11], 2.4 nM; at Neuromedin-K receptor [17], 0.7 nM. Besides, the Kb was 123 nM at Neuromedin-K receptor [2] and 2.45 nM at Neuromedin-K receptor [19]. Moreover, the inhibition result (in [4]; at Substance-P receptor [12]) was “Active” throughout. Besides, the Ratio Ki in the test with HEK293 [16] is 3.4.
For `C[C@@H](O[C@H]1OCCN(Cc2n[nH]c(=O)[nH]2)[C@H]1c1ccc(F)cc1)c1cc(C(F)(F)F)cc(C(F)(F)F)c1` [APREPITANT], at Substance-P receptor [20], the T1/2 turned out to be 2.57 h. The compound further yielded a Ki on Neuromedin-K receptor [11] of 454 nM. Also, the inhibition entry on Substance-P receptor [12] is “Active”.
On to `COc1ccccc1CN[C@H]1C2CCN(CC2)[C@H]1C(c1ccccc1)c1ccccc1` [CP-96345], for which the Ki at Neuromedin-K receptor [11] was > 10000 nM.
In the case of `[3H]c1cccc(C2(N(C)C(C)=O)CCN(CCC[C@]3(c4ccc(Cl)c(Cl)c4)CCCN(C(=O)c4ccccc4)C3)CC2)c1`, on Neuromedin-K receptor [21], the Kd entry is recorded as “Not Active”.
Turning to `Cc1cc(F)ccc1-c1cc(N2CC[C@H](O)C2)ncc1N(C)C(=O)C(C)(C)c1cc(C(F)(F)F)cc(C(F)(F)F)c1`, the Ki was determined as 1.3 nM at Substance-P receptor [1], 2.1 nM at Substance-P receptor [6], 11.9 nM on Neuromedin-K receptor [11] and 2.5 nM on Neuromedin-K receptor [17]. Besides, the results for the Kb at Neuromedin-K receptor [2] and at Neuromedin-K receptor [19] were 120 nM and 20.9 nM, respectively. Also, the inhibition entry (in [4]; at Substance-P receptor [12]) was “Active” throughout. Moreover, the Ratio Ki with HEK293 [16] was 4.8.
As for `Cc1cc(F)ccc1-c1cc(N2CCC[C@H]2CO)ncc1N(C)C(=O)C(C)(C)c1cc(C(F)(F)F)cc(C(F)(F)F)c1`, the Ki at Substance-P receptor [1] amounted to 1.4 nM; on Substance-P receptor [6], 2.8 nM; on Neuromedin-K receptor [11], 1.5 nM; at Neuromedin-K receptor [17], 0.6 nM. Further, the inhibition result (in test [22]; on Substance-P receptor [12]; in test [14]) was “Active” throughout. In addition, the result in test [23] was Active. Moreover, the Kb at Substance-P receptor [24] was 39.8 nM. Also, the Ratio Ki with HEK293 [16] was 2.5.
Regarding `Cc1cc(F)ccc1-c1cc(N2CCN(S(C)(=O)=O)C[C@H]2CO)ncc1N(C)C(=O)C(C)(C)c1cc(C(F)(F)F)cc(C(F)(F)F)c1`, the Ki on Substance-P receptor [1] came out at 0.7 nM; on Substance-P receptor [6], 1.3 nM; at Neuromedin-K receptor [11] it was 1.2 nM; on Neuromedin-K receptor [17], 0.6 nM. The inhibition entry (in test [22]; on Substance-P receptor [12]; in [14]) was “Active” in each case. The result in test [23] was Active. Further, at Substance-P receptor [24], the Kb was 17 nM. Moreover, in the test with HEK293 [16], the Ratio Ki is 2.
With `Cc1cc(F)ccc1-c1cc(N2CCC3(CC2)OCCS3(=O)=O)ncc1N(C)C(=O)C(C)(C)c1cc(C(F)(F)F)cc(C(F)(F)F)c1`, the Ki is 1.4 nM at Substance-P receptor [1], 1.7 nM at Substance-P receptor [6], 3.5 nM at Neuromedin-K receptor [11] and 1 nM on Neuromedin-K receptor [17]. In addition, the Kb on Neuromedin-K receptor [2] was 97.7 nM; on Neuromedin-K receptor [19], 37.2 nM. Also, the inhibition result (in test [4]; at Substance-P receptor [12]) was “Active” in each case. Besides, the Ratio Ki with HEK293 [16] came out at 3.5.

As a reminder, the Ki is the dissociation constant of the complex between target and ligand, obtained from inhibition or displacement. Read a low Ki as a stronger hold on the target.
